In ChEMBL document CHEMBL3124940, “Design, synthesis and biological evaluation of D-ring opened galantamine analogs as multifunctional anti-Alzheimer agents” (Eur J Med Chem, 2014):
Calls of active or inactive are those of the source. The calls are words filed in the database; no cut-off is given here.

What was measured:
Rattus norvegicus [1] = experiment: Antialzheimer activity in Wistar rat scopolamine-induced cognition impairment model assessed as decrease in amount of errors plus baits not found during exploration at 1 umol/100 g body weight, ip treated for 5 mins prior to scopolamine-challenge measured after 20 to 120 mins by eight-arm radial maze test; assay type: functional, organism-based
Method in brief: (§1)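 Female 60-day-old Wistar rats (Han:Wist) trained in an eight-arm radial maze to error-free trials under 60 s on three consecutive days; each animal served as its own control. Test agent given i.p. in saline 5 min before scopolamine (0.05 mg/100 g b. wt., i.p. in saline). Errors plus baits not found after 10 min, and total searching time, recorded before and 20, 60, 120 min after scopolamine; n = 14, mean ± SEM.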

Acetylcholinesterase = Acetylcholinesterase (Electrophorus electricus, UniProt O42275); experiment: Inhibition of electric eel AChE using acetylthiocholine iodide as substrate preincubated for 5 mins followed by substrate addition measured after 5 mins by Ellman's method
Cholinesterase = Cholinesterase (Equus caballus, UniProt P81908); experiment: Inhibition of equine serum BChE using butyrylthiocholine iodide as substrate preincubated for 5 mins followed by substrate addition measured after 5 mins by Ellman's method
Method in brief: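 Ellman's method with equine serum BChE and butyrylthiocholine iodide; DTNB read-out at 412 nm, 25 °C. Phosphate buffer pH 8.0. At least five concentrations (normally 10^-4 to 10^-9 M), each in triplicate, to build the inhibition curve. Data are means of at least three determinations.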

[2] = Selectivity ratio of IC50 for electric eel AChE to IC50 for equine serum BChE
Method in brief: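 AChE is electric eel Type VI-S with acetylthiocholine; BChE is equine serum with butyrylthiocholine. At least five concentrations, each in triplicate. Ratio = IC50(AChE)/IC50(BChE).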

[3] = Induction of nitric oxide release in PBS at 100 uM at pH 7.4 after 24 hrs by Griess method relative to control; assay type: physicochemical; settings: buffer, pH 7.4, 24 h
Method in brief: (§2)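 Test compound at 100 µM in phosphate buffer pH 7.4, alone or with 90 µL rat serum added, incubated 37 °C for 24 h. Griess reagent added, then 30 min at 37 °C with gentle shaking; absorbance read at 540 nm and blank-corrected. Nitrite quantified against an NaNO2 calibration curve and expressed as % of a theoretical 1 mol NO per mol nitrate; n = 3.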

[4] = Induction of nitric oxide release in PBS at 100 uM at pH 7.4 after 24 hrs by Griess method in presence of rat serum; assay type: physicochemical; settings: pH 7.4, 24 h; method in brief: as §2
Rattus norvegicus [5] = experiment: Toxicity in Wistar rat assessed as change in movement at 1 umol/100 g body weight, ip; assay type: organism-based; settings: in vivo
Rattus norvegicus [6] = experiment: Antialzheimer activity in Wistar rat scopolamine-induced cognition impairment model assessed as total exploration time at 1 umol/100 g body weight, ip treated for 5 mins prior to scopolamine-challenge by eight-arm radial maze test relative to control; assay type: functional; method in brief: as §1
Rattus norvegicus [7] = experiment: Toxicity in Wistar rat scopolamine-induced cognition impairment model assessed as change in movement at 1 umol/100 g body weight, ip; assay type: organism-based; settings: in vivo
Method in brief: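 60-day-old female Wistar rats were trained in an eight-arm radial maze to no errors in under 60 s on 3 consecutive days; each rat served as its own control. Compound in saline was given i.p., then scopolamine (0.05 mg/100 g, saline, i.p.) 5 min later. Errors plus baits not found after 10 min and total searching time were recorded before and 20, 60 and 120 min after scopolamine; n = 14, mean ± SEM.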

[8] = target: Amyloid-beta precursor protein (Homo sapiens) (UniProt P05067); experiment: Inhibition of amyloid beta (1 to 42) aggregation (unknown origin) at 5 uM after 1 hr by thioflavin T fluorescence assay
Method in brief: (§3)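 Aβ42 stock (200 µM in DMSO) centrifuged 12,000 rpm for 10 min; supernatant used. Compound (2 µL of 0.2–4.0 mM DMSO stock) and 2 µL Aβ42 stock added to 76 µL PBS pH 7.4, incubated 1 h at room temperature. 80 µL of 5 µM ThT in 50 mM glycine-NaOH pH 8.5 then added; fluorescence read at excitation 430 nm, emission 488 nm.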

[9] = target: Amyloid-beta precursor protein (Homo sapiens) (UniProt P05067); experiment: Inhibition of amyloid beta (1 to 42) aggregation (unknown origin) after 1 hr by thioflavin T fluorescence assay; method in brief: as §3

Sequence of Cholinesterase (P81908 whole entry): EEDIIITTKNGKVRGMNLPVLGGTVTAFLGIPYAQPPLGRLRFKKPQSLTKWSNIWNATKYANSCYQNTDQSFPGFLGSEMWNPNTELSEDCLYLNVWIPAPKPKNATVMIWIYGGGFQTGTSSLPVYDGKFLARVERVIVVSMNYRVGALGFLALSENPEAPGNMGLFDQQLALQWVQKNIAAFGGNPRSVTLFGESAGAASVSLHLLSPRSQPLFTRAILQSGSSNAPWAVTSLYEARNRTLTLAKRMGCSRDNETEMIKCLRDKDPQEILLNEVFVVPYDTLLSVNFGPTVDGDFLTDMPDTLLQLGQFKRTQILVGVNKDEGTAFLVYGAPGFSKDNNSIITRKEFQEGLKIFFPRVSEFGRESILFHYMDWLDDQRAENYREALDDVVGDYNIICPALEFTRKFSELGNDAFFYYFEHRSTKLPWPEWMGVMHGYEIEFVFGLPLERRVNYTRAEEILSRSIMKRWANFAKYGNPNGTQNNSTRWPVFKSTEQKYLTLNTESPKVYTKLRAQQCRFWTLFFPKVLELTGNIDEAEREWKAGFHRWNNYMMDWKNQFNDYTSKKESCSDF
Sequence of Acetylcholinesterase (O42275 whole entry): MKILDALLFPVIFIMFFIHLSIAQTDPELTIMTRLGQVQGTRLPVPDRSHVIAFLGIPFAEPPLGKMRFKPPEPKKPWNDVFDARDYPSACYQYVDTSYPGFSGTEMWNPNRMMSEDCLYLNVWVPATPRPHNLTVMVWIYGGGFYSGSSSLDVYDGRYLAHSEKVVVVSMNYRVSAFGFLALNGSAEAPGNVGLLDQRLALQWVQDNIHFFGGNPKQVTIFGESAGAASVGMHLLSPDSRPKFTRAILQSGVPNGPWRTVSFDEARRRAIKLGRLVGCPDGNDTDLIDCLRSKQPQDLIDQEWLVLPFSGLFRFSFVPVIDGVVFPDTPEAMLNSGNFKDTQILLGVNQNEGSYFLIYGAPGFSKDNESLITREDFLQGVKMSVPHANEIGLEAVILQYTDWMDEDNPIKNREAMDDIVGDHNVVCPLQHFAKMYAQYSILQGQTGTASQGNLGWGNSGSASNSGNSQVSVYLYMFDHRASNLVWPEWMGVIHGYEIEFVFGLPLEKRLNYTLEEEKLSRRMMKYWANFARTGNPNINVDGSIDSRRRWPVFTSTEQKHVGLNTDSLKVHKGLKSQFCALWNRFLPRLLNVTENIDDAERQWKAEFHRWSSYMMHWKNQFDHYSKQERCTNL
Sequence of Amyloid-beta precursor protein (Homo sapiens) (P05067 whole entry): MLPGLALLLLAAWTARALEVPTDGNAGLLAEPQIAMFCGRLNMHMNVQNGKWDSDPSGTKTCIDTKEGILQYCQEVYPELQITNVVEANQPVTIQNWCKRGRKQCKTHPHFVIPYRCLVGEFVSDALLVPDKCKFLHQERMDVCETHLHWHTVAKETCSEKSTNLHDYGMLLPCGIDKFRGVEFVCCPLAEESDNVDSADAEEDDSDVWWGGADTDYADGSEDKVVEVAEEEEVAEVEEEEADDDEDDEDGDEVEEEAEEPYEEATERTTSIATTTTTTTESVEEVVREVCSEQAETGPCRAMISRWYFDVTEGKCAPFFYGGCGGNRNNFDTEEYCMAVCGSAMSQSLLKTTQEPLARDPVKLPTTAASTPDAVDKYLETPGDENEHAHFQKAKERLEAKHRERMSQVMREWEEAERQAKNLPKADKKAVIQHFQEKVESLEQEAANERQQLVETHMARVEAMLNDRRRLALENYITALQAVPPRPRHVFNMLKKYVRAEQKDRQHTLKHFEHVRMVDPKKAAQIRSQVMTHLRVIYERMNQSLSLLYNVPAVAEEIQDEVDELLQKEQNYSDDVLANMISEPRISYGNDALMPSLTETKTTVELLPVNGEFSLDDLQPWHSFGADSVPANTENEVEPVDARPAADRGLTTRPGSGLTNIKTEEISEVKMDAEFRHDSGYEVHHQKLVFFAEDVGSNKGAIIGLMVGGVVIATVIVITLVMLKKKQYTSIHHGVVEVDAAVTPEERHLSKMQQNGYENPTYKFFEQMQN

| SMILES | IC50 (Acetylcholinesterase) | IC50 (Cholinesterase) | Ratio IC50 [2] | other results |
| --- | --- | --- | --- | --- |
| COc1ccc2c(c1)[nH]c1cccc(CN(C(=O)CCO[N+](=O)[O-])C(C)C)c12 | 2.21 µM | 2.5 µM | 0.88 | Activity (Rattus norvegicus [1]): Active; Activity [3]: 4.8%; Activity [4]: Active; Activity (Rattus norvegicus [5]): Non-toxic; Time (Rattus norvegicus [6]): 107 s; Activity (Rattus norvegicus [7]): Non-toxic |
| COc1ccc2c(c1)oc1cccc(CNCc3ccccc3)c12 | > 50 µM | 18.1 µM |  |  |
| COc1ccc2c(c1)[nH]c1cccc(CNC(C)C)c12 | 50.8 µM | 10.1 µM | 5.03 |  |
| CCN(CC)Cc1cccc2oc3cc(OC)ccc3c12 | 39.1 µM | 27.4 µM | 1.43 |  |
| CCN(CC)Cc1cccc2[nH]c3cc(OC)ccc3c12 | 37.9 µM | 14.9 µM | 2.54 |  |
| COc1cc(/C=C/C(=O)CC(=O)/C=C/c2ccc(O)c(OC)c2)ccc1O |  |  |  | inhibition [8]: inactive; inhibition [9]: Dose-dependent effect |
| CCN(C)Cc1cccc2oc3cc(OC)ccc3c12 | > 50 µM |  |  |  |
